In ChEMBL document CHEMBL2176910, “Identification of small molecule inhibitors of amyloid β-induced neuronal apoptosis acting through the imidazoline I(2) receptor” (J Med Chem, 2012):
pKi: −log10 of the molar value. Activity calls are given as the source filed them. The calls are words filed in the database; no cut-off is given here.

What was measured:
[1] = target: T1, 5-hydroxytryptamine receptor 3A (Homo sapiens) (UniProt P46098); test: Inhibition of radioligand binding to 5HT3 at 10 uM
T1 sequence (whole entry): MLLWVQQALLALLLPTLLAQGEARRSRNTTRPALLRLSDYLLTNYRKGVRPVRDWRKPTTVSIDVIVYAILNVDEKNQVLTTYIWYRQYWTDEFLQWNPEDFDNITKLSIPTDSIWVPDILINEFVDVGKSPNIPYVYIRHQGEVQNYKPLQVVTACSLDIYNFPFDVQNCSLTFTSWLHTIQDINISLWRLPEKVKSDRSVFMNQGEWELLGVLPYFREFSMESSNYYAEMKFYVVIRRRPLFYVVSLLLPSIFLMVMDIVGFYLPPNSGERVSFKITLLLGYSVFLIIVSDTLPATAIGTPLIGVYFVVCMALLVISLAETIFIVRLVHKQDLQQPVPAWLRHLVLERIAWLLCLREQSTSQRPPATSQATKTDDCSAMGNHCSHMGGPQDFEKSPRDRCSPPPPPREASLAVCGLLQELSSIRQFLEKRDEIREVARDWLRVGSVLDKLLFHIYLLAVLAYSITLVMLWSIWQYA
Summary of the method: (§1)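 Part of an in vitro radioligand binding panel. Each target was tested against a potent standard radioligand for that site. The read-out was percent inhibition of specific binding, reported as an average value.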

[2] = target: T2, 5-hydroxytryptamine receptor 1A (Homo sapiens) (UniProt P08908); test: Inhibition of radioligand binding to 5HT1A at 10 uM; summary of the method: as §1
T2 sequence (whole entry): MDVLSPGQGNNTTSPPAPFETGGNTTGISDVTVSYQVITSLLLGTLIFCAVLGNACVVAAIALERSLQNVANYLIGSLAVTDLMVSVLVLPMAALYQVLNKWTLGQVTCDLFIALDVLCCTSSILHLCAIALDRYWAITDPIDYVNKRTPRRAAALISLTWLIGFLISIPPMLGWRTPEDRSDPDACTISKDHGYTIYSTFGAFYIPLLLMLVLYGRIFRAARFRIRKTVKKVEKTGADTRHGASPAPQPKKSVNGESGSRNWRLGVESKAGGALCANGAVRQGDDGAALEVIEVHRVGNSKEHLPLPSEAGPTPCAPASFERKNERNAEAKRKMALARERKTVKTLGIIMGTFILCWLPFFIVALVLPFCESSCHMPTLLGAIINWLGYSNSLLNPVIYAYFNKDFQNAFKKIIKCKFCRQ

[3] = target: Acetylcholinesterase (Homo sapiens) (UniProt P22303); test: Inhibition of AChE at 10 uM; summary of the method: as §1
[4] = Inhibition of radioligand binding to Sigma receptor at 10 uM
[5] = Inhibition of radioligand binding to alpha2 adrenergic receptor at 10 uM; summary of the method: as §1
[6] = target: Muscarinic acetylcholine receptor M3 (Homo sapiens) (UniProt P20309); test: Inhibition of radioligand binding to muscarinic M3 receptor at 10 uM; summary of the method: as §1
[7] = species: Mus musculus; test: Inhibition of imidazole receptor 2 in mouse hippocampal neurons assessed as reduction in tPA-induced Erk1/2 activation at 30 uM pre-incubated for 4 hrs before tPA stimulation by ELISA; details: Hippocampus
Summary of the method: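 Primary mouse hippocampal neurons were stimulated with tPA (20 μg/mL, 1 h) with or without compound at 30 μM. Phospho-Erk1/2 was measured by ELISA with a phospho-specific antibody and normalized to total Erk1/2. Untreated cultures set the lower limit and tPA alone the upper limit.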

[8] = tested on: Hippocampal neuron; test: Neuroprotective activity against Abeta-induced neuronal apoptosis in mouse hippocampal neurons assessed as reduction in total neuronal nuclei level at 30 uM pre-incubated for 4 hrs before Abeta challenge for 72 hrs by immunofluorescence microscopy; assay type: functional, tissue-based; details: Hippocampus
Summary of the method: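 Primary mouse hippocampal neurons were exposed to Aβ (20 μM, 72 h) alone or with compound. Double immunofluorescence microscopy was then run for DNA fragmentation (TUNEL, green) and total neuronal nuclei (NeuN, red), with merged images. DNase-treated cells served as positive control.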

[9] = target: T3, MAO-B (amine oxidase [flavin-containing] B) (Homo sapiens, UniProt P27338); test: Inhibition of MAOB at 10 uM
T3 sequence (P27338 whole entry): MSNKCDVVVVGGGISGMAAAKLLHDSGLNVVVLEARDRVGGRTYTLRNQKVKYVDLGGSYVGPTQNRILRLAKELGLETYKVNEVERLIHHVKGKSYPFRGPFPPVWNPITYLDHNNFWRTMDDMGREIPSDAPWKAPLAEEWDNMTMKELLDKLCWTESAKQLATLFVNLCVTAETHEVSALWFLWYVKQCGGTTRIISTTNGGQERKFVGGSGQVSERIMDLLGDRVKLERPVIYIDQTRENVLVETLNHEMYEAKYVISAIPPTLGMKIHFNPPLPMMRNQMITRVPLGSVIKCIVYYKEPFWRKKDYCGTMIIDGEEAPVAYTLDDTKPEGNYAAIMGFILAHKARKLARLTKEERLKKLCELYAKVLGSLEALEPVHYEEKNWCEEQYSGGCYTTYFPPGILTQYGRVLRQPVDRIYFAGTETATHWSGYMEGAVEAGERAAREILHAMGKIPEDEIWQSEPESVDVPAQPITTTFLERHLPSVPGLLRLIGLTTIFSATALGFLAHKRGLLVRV
Summary of the method: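 Radioligand binding panel. Values are average percentages of inhibition of specific binding, measured against potent standard ligands for each target.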

[10] = target: Nischarin (Homo sapiens, UniProt Q9Y2I1); test: Inhibition of radioligand binding to imidazole receptor 1
Sequence of Nischarin (Q9Y2I1 whole entry): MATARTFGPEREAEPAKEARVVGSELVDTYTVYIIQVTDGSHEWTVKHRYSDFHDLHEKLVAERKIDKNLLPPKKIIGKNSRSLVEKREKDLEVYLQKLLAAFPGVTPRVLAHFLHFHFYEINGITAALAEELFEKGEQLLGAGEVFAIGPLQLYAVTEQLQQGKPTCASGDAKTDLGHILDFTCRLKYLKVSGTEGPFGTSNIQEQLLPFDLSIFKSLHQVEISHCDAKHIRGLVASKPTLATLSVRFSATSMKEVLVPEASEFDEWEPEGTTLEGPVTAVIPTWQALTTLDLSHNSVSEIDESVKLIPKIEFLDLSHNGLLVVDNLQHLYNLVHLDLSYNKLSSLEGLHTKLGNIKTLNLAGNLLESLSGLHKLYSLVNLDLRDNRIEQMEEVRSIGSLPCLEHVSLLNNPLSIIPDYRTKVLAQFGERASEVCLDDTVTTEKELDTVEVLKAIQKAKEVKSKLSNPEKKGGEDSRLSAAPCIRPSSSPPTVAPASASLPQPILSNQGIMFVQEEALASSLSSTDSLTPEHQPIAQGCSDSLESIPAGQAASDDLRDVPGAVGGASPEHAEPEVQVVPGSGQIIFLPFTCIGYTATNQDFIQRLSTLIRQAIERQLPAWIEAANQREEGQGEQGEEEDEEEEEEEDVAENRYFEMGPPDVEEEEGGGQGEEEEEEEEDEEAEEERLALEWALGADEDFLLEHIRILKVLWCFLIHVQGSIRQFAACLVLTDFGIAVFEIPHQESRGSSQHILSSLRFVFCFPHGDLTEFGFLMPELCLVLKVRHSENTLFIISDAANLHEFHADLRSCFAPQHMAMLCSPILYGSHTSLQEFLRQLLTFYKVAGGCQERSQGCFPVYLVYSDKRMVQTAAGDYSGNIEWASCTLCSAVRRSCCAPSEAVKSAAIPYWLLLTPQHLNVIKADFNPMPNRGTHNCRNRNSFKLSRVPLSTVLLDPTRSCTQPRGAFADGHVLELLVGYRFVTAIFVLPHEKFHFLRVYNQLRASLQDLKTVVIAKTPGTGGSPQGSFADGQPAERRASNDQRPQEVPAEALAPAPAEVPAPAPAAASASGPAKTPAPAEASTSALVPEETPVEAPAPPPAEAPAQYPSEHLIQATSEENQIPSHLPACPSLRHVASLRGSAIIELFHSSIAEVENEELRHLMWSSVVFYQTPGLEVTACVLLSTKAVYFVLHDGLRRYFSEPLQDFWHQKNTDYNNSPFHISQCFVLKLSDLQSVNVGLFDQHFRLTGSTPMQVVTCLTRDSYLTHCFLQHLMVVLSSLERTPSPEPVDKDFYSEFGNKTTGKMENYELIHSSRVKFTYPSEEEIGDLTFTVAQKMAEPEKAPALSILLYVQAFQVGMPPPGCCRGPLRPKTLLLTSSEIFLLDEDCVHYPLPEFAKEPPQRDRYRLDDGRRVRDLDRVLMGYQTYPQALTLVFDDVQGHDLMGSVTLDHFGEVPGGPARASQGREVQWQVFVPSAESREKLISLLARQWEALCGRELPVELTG

Sequence of Acetylcholinesterase (Homo sapiens) (P22303 whole entry): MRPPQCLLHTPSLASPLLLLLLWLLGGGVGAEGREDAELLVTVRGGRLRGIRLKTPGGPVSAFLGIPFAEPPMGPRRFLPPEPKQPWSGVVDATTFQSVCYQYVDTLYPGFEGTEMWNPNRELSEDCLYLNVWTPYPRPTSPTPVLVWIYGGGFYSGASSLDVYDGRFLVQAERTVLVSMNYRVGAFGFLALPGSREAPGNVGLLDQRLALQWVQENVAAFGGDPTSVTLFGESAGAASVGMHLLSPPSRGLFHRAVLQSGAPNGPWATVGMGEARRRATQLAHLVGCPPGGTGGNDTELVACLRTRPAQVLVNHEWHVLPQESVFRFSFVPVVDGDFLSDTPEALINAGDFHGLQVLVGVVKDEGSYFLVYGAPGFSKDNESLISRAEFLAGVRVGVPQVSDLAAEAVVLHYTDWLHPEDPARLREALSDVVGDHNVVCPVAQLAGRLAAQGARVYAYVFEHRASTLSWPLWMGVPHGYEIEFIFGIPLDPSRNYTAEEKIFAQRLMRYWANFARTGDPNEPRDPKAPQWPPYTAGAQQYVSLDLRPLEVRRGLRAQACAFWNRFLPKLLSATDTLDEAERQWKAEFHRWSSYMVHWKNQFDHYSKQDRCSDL
Sequence of Muscarinic acetylcholine receptor M3 (Homo sapiens) (P20309 whole entry, looked up): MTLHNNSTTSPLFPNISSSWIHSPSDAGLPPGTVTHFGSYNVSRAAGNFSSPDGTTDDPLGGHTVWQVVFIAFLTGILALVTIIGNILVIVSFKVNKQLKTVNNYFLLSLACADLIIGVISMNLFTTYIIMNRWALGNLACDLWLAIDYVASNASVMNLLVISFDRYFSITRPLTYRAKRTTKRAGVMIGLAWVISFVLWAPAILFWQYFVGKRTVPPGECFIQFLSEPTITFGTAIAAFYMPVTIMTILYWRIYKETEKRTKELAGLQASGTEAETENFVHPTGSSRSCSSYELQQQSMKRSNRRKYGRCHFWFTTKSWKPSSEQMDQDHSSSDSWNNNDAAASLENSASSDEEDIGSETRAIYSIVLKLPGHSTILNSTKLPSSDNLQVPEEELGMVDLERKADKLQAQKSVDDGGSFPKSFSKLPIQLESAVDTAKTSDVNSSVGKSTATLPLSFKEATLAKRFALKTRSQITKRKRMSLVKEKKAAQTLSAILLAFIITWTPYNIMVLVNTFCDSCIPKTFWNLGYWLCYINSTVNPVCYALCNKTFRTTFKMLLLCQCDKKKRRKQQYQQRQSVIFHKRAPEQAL

CN1CCNC(c2ccccc2)C1 (stereo not drawn)
inhibition [1]: < 20% | inhibition [2]: < 20% | inhibition [3]: < 20% | inhibition [4]: < 20% | inhibition [5]: < 20% | inhibition [6]: < 20% | inhibition of tPA-induced Erk1/2 activation (active/inactive call) [7]: Active | Activity [8]: Active | inhibition at 10 µM [9]: < 20%

NCC12CCC3CC(CC3C1)C2 (stereo not drawn)
inhibition [1]: < 20% | inhibition [2]: < 20% | inhibition [3]: < 20% | inhibition [4]: 39% | inhibition [5]: < 20% | inhibition [6]: < 20% | inhibition of tPA-induced Erk1/2 activation (active/inactive call) [7]: Active | Activity [8]: Active | inhibition at 10 µM [9]: < 20%

CN(C)C(CN)c1ccccc1Cl (stereo not drawn)
inhibition [1]: < 20% | inhibition [2]: < 20% | pKi [10]: 5.28 | inhibition [3]: < 20% | inhibition [4]: < 20% | inhibition [5]: < 20% | inhibition [6]: < 20% | inhibition of tPA-induced Erk1/2 activation (active/inactive call) [7]: Active | Activity [8]: Active | inhibition at 10 µM [9]: < 20%
